Test results from ChEMBL document CHEMBL3102754, “3D-QSAR study of adamantyl N-benzylbenzamides as melanogenesis inhibitors” (Bioorg Med Chem Lett, 2014).

These molecules were tested on B16 (assay: Antimelanogenic activity in mouse B16 cells after 4 days by spectrophotometry). Conditions: B16, 96 h.
Type: functional, cell-based
How it was run: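 Cells seeded at 2 × 10^5 cells/mL and treated in triplicate, with medium changed daily. After 4 d of culture, cells lysed in 1 N NaOH and crude extract transferred for melanin content reading.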

IC50 [µM]	Structure (SMILES)
0.899	O=C(NCc1ccc(O)cc1O)c1ccc(O)c(C23CC4CC(CC(C4)C2)C3)c1
3.14	COc1ccc(OC)c(CNC(=O)c2ccc(OC)c(C34CC5CC(CC(C5)C3)C4)c2)c1
2.33	COc1ccc(C(=O)NCCc2ccc(O)c(O)c2)cc1C12CC3CC(CC(C3)C1)C2
1.92	COc1cc(O)c(C(=O)NCCc2ccc(O)cc2)cc1C12CC3CC(CC(C3)C1)C2
5.41	COc1ccc(OC)c(CNC(=O)c2ccc(O)c(C34CC5CC(CC(C5)C3)C4)c2)c1
3.86	COc1ccc(CNC(=O)c2ccc(O)c(C34CC5CC(CC(C5)C3)C4)c2)cc1OC
3.41	COc1ccc(C(=O)NCCc2ccc(O)cc2)cc1C12CC3CC(CC(C3)C1)C2
2.5	O=C(NCc1ccc(O)c(O)c1)c1cc(C23CC4CC(CC(C4)C2)C3)c(O)cc1O
5	COc1ccc(CNC(=O)c2ccc(OC)c(C34CC5CC(CC(C5)C3)C4)c2)cc1OC
2.23	COc1ccc(C(=O)NCc2ccc(O)c(O)c2)cc1C12CC3CC(CC(C3)C1)C2
4.5	COc1ccc(CCNC(=O)c2ccc(OC)c(C34CC5CC(CC(C5)C3)C4)c2)cc1OC
4.44	COc1cc(CNC(=O)c2ccc(O)c(C34CC5CC(CC(C5)C3)C4)c2)cc(OC)c1
2.57	O=C(NCc1ccc(O)c(O)c1)c1ccc(O)c(C23CC4CC(CC(C4)C2)C3)c1
2.09	O=C(NCCc1ccc(O)c(O)c1)c1ccc(O)c(C23CC4CC(CC(C4)C2)C3)c1
5.02	COc1cc(CNC(=O)c2ccc(OC)c(C34CC5CC(CC(C5)C3)C4)c2)cc(OC)c1
3.81	COc1ccc(CNC(=O)c2cc(C34CC5CC(CC(C5)C3)C4)c(O)cc2O)cc1OC
1.4	COc1ccc(C(=O)NCc2ccc(O)cc2O)cc1C12CC3CC(CC(C3)C1)C2
1.25	COc1cc(O)c(C(=O)NCCc2ccc(O)c(O)c2)cc1C12CC3CC(CC(C3)C1)C2
1.29	COc1cc(O)c(C(=O)NCc2ccc(O)c(O)c2)cc1C12CC3CC(CC(C3)C1)C2

The remaining lines, values behind:

Structure (SMILES)	IC50 [µM]
COc1ccc(C(=O)NCCc2ccc(O)cc2)c(O)c1	5
O=C(NCc1cc(O)ccc1O)c1cc(C23CC4CC(CC(C4)C2)C3)c(O)cc1O	0.729
COc1ccc(C(=O)NCCc2ccc(O)cc2)c(OC)c1	27
COc1ccccc1CNC(=O)c1cc(C23CC4CC(CC(C4)C2)C3)c(O)cc1O	2.31
O=C(NCCc1ccc(O)c(O)c1)c1cc(C23CC4CC(CC(C4)C2)C3)c(O)cc1O	4.33
O=C(NCCc1ccc(O)cc1)c1cc(C23CC4CC(CC(C4)C2)C3)c(O)cc1O	1.1
O=C(NCCc1ccc(O)c(O)c1)c1ccc(O)cc1	75
COc1ccc(C(=O)NCc2ccc(O)c(O)c2)c(OC)c1	8.99
COc1ccc(C(=O)NCCc2ccc(O)c(O)c2)c(OC)c1	11
COc1ccc(CNC(=O)c2cc(C34CC5CC(CC(C5)C3)C4)c(O)cc2O)c(O)c1	5.71
COc1ccc(CNC(=O)c2cc(C34CC5CC(CC(C5)C3)C4)c(O)cc2O)c(OC)c1	3.69
O=C(NCc1ccc(O)c(O)c1)c1ccc(O)cc1	55
O=C(NCc1ccc(O)cc1)c1cc(C23CC4CC(CC(C4)C2)C3)c(O)cc1O	1.23
COc1cc(OC)c(C23CC4CC(CC(C4)C2)C3)cc1C(=O)NCCc1ccc(O)cc1	1.2
COc1cc(CNC(=O)c2cc(C34CC5CC(CC(C5)C3)C4)c(O)cc2O)cc(OC)c1OC	2.94
COc1ccc(C(=O)NCc2ccc(O)c(O)c2)cc1	10
O=C(NCc1ccc(O)c(O)c1)c1ccc(O)cc1O	8
O=C(NCc1ccc(O)cc1O)c1cc(C23CC4CC(CC(C4)C2)C3)c(O)cc1O	1.2
COc1cc(CNC(=O)c2cc(C34CC5CC(CC(C5)C3)C4)c(O)cc2O)cc(OC)c1	2.57
COc1ccc(CCNC(=O)c2cc(C34CC5CC(CC(C5)C3)C4)c(O)cc2O)cc1OC	4.08
O=C(NCc1cc(O)ccc1O)c1ccc(O)cc1O	24.2
COc1ccc(C(=O)NCCc2ccc(O)c(O)c2)cc1	23
COc1ccc(C(=O)NCc2ccc(O)c(O)c2)c(O)c1	8
COc1ccc(OC)c(CNC(=O)c2cc(C34CC5CC(CC(C5)C3)C4)c(O)cc2O)c1	4.1
